# “And” between values parts separate entries of the source, which are not always exact repeats. Equal entries are not always repeated.
# Assays:
# Settings in all cases: in vivo
# [1] = test system: Plasma; assay: Drug level in plasma of healthy human treated with [14C]almorexant at 200 mg, po dosed as single dose; assay type: ADME, organism-based
# Summary of the method: (§1)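 Plasma from 6 subjects given one 200 mg oral 14C dose, pooled over at least 2 time points and acetonitrile-precipitated. Radio-LC-MS/MS used a C18 column with ammonium formate pH 4.0/acetonitrile gradient and 0.15-min fractions scintillation-counted. Peak radioactivity converted to ng-equivalents/mL to give AUC0-t. Co-eluting metabolites grouped and expressed relative to parent AUC and to total radioactivity.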
# [2] = Tmax in healthy human at 200 mg, po dosed as single dose; assay type: ADME, organism-based
# Summary of the method: (§2)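 Plasma parent and metabolites M3, M5, M6, M8 after one 200 mg oral 14C dose in 6 fasted male subjects, sampled 0.17–240 h. Validated LC-MS/MS with penta-deuterated internal standards and positive ESI. Low range 0.4/1.0–100 ng/mL using supported liquid extraction, high range 50–1000 ng/mL using protein precipitation. Noncompartmental analysis, geometric means (95% CI), Tmax median (range).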
# [3] = test system: Homo sapiens; assay: Tlast in healthy human treated with [14C]almorexant at 200 mg, po dosed as single dose; assay type: ADME, organism-based; summary of the method: as §1
# [4] = test system: Homo sapiens; assay: Drug level in healthy human treated with [14C]almorexant at 200 mg, po dosed as single dose relative to almorexant; assay type: ADME, organism-based; summary of the method: as §1
# [5] = test system: Homo sapiens; assay: Drug level in healthy human treated with [14C]almorexant at 200 mg, po dosed as single dose relative to total radioactivity; assay type: ADME, organism-based; summary of the method: as §1
# [6] = test system: Homo sapiens; assay: AUC (0 to t) in healthy human treated with [14C]almorexant at 200 mg, po dosed as single dose; assay type: ADME, organism-based, Plasma; summary of the method: as §1
# [7] = Drug level in feces of healthy human treated with [14C]almorexant at 200 mg, po dosed as single dose; assay type: ADME, organism-based
# Summary of the method: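 Feces pooled by weight across 6 subjects (0–48 to 192–332 h) and extracted three times with acetonitrile, then dried and reconstituted. Analyzed by radio-LC-MS/MS with a methanol/acetonitrile gradient and scintillation-counted fractions. Procedural recovery was 73.0%. Reported as percent of administered radioactive dose.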
# [8] = test system: Homo sapiens; assay: Cmax in healthy human treated with [14C]almorexant at 200 mg, po dosed as single dose; assay type: ADME, organism-based; parameters: dose 200 mg, route oral
# [9] = test system: Homo sapiens; assay: Tmax in healthy human treated with [14C]almorexant at 200 mg, po dosed as single dose; assay type: ADME, organism-based; summary of the method: as §2
# [10] = test system: Homo sapiens; assay: Half life in healthy human treated with [14C]almorexant at 200 mg, po dosed as single dose; assay type: ADME, organism-based; summary of the method: as §2
# [11] = test system: Homo sapiens; assay: AUC (0 to infinity) in healthy human treated with [14C]almorexant at 200 mg, po dosed as single dose; assay type: ADME, organism-based, Plasma; parameters: dose 200 mg, route oral, time infinity
structure (smiles),measurement,setting,value
COc1cc2c(cc1OC)[C@H](CC(O)c1ccc(C(F)(F)F)cc1)N([C@@H](C(N)=O)c1ccccc1)CC2 (stereo partly specified),Drug metabolism,[1],metabolite_detected
same,Tmax,[2],1.6 h
same,Tlast,[3],1.6 h
same,Drug uptake,[4],28.1%
same,Drug uptake,[5],0.03%
same,AUCt,[6],17.2 ng.Eq.hr/ml
CNC(=O)[C@@H](c1ccccc1)[n+]1ccc2cc(OC)c(OC)cc2c1CCc1ccc(C(F)(F)F)cc1,Drug metabolism,[1],metabolite_detected
same,Drug metabolism,[7],metabolite_detected
same,Cmax,[8],80.4 ng/mL
same,Tmax,[9],0.9 h
same,t1/2,[10],26.3 h
same,AUC,[11],282 ng·h/mL
COc1cc2cc[n+]([C@@H](C(N)=O)c3ccccc3)c(CCc3ccc(C(F)(F)F)cc3)c2cc1OC,Drug metabolism,[1],metabolite_detected
same,Drug metabolism,[7],metabolite_detected
COc1cc2c(cc1OC)[C@H](CCc1ccc(C(F)(F)F)cc1)NCC2,Drug metabolism,[1],metabolite_detected
same,Cmax,[8],99.4 ng/ml and 49 ng.Eq/ml
same,Tmax,[9],1.5 h
same,t1/2,[10],10.4 h
same,AUC,[11],1039 ng·h/mL
same,Tlast,[3],11 h
same,Drug uptake,[4],541%
same,Drug uptake,[5],0.61%
same,AUCt,[6],331 ng.Eq.hr/ml
COc1cc2c(cc1O)[C@H](CCc1ccc(C(F)(F)F)cc1)NCC2,Drug metabolism,[1],metabolite_detected
COc1cc2ccnc(CCc3ccc(C(F)(F)F)cc3)c2cc1OC,Drug metabolism,[1],metabolite_detected
COc1cc2c(cc1OC)[C@H](CC(O)c1ccc(C(F)(F)F)cc1)NCC2 (stereo partly specified),Drug metabolism,[1],metabolite_detected

# From ChEMBL document CHEMBL3526050, “Elucidation of the metabolic pathways and the resulting multiple metabolites of almorexant, a dual orexin receptor antagonist, in humans” (Drug Metab Dispos, 2013)
